Values after ≈ are worked out from the molar mass of the structure shown. Where a name gives a salt, the structure may show the parent alone.
Key:
Bacillus subtilis [1] = test: Antimicrobial activity against Bacillus subtilis NCIM-2063 after 20 hrs by two fold serial macrodilution technique; format: functional; settings: NCIM-2063, 20 h
Outline: (§1)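 Serial macrodilution in 96-well microtiter plates. Compounds were dissolved in saline (0.8% NaCl) containing 5% DMSO, and strains were incubated with a range of concentrations for 20 h at 37 °C on a rotary shaker (160 rpm). MIC was the lowest concentration without growth. Runs were in triplicate, with the mean taken. The negative control was 5% DMSO.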

Bacillus subtilis [2] = test: Bactericidal activity against Bacillus subtilis NCIM-2063 after 72 hrs by two fold serial macrodilution technique; format: functional; settings: NCIM-2063, 72 h
Outline: (§2)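 Serial subcultivation followed 72 h of exposure to compounds dissolved in saline containing 5% DMSO. MBC/MFC was the lowest concentration with no visible growth, taken as 99.5% killing of the original inoculum. Runs were in triplicate, with the mean reading used.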

Staphylococcus aureus [3] = test: Antimicrobial activity against Staphylococcus aureus NCIM-2901 after 20 hrs by two fold serial macrodilution technique; format: functional; settings: NCIM-2901, 20 h; outline: as §1
Staphylococcus aureus [4] = test: Bactericidal activity against Staphylococcus aureus NCIM-2901 after 72 hrs by two fold serial macrodilution technique; format: functional; settings: NCIM-2901, 72 h; outline: as §2
Escherichia coli [5] = test: Antimicrobial activity against Escherichia coli NCIM-2256 after 20 hrs by two fold serial macrodilution technique; format: functional; settings: NCIM-2256, 20 h; outline: as §1
Escherichia coli [6] = test: Bactericidal activity against Escherichia coli NCIM-2256 after 72 hrs by two fold serial macrodilution technique; format: functional; settings: NCIM-2256, 72 h; outline: as §2
Salmonella typhimurium [7] = test: Antimicrobial activity against […] after 20 hrs by two fold serial macrodilution technique; format: functional, Salmonella enterica subsp. enterica serovar Typhimurium; settings: Salmonella enterica; outline: as §1
Salmonella typhimurium [8] = test: Bactericidal activity against […] after 72 hrs by two fold serial macrodilution technique; format: functional, Salmonella enterica subsp. enterica serovar Typhimurium; settings: Salmonella enterica; outline: as §2
Candida albicans [9] = test: Antimicrobial activity against Candida albicans NCIM-3471 after 20 hrs by two fold serial macrodilution technique; format: functional; settings: NCIM-3471, 20 h
Candida albicans [10] = test: Fungicidal activity against Candida albicans NCIM-3471 after 48 to 72 hrs by two fold serial macrodilution technique; format: functional; outline: as §2
Aspergillus flavus [11] = test: Antimicrobial activity against Aspergillus flavus NCIM-539 after 20 hrs by two fold serial macrodilution technique; format: functional; settings: NCIM-539, 20 h
Aspergillus flavus [12] = test: Fungicidal activity against Aspergillus flavus NCIM-539 after 48 to 72 hrs by two fold serial macrodilution technique; format: functional; outline: as §2
Aspergillus niger [13] = test: Antimicrobial activity against Aspergillus niger NCIM-1196 after 20 hrs by two fold serial macrodilution technique; format: functional; settings: NCIM-1196, 20 h
Aspergillus niger [14] = test: Fungicidal activity against Aspergillus niger NCIM-1196 after 48 to 72 hrs by two fold serial macrodilution technique; format: functional; outline: as §2
Cryptococcus neoformans [15] = test: Antimicrobial activity against Cryptococcus neoformans NCIM-3378 after 20 hrs by two fold serial macrodilution technique; format: functional; settings: NCIM-3378, 20 h
Cryptococcus neoformans [16] = test: Fungicidal activity against Cryptococcus neoformans NCIM-3378 after 48 to 72 hrs by two fold serial macrodilution technique; format: functional; outline: as §2
HeLa = test: Cytotoxicity against human HeLa cells by SRB method; format: cell-based
Outline: (§3)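 SRB colorimetric growth assay. IC50, in µM, was the concentration inhibiting cell growth by 50% relative to untreated control cells. Runs were in triplicate in three independent experiments, with means reported. The positive control was doxorubicin.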

MCF7 = test: Cytotoxicity against human MCF7 cells by SRB method; format: cell-based; outline: as §3

Row | SMILES | MIC (Bacillus subtilis [1]) | MBC (Bacillus subtilis [2]) | MIC (Staphylococcus aureus [3]) | MBC (Staphylococcus aureus [4]) | MIC (Escherichia coli [5]) | MBC (Escherichia coli [6]) | MIC (Salmonella typhimurium [7]) | MBC (Salmonella typhimurium [8]) | MIC (Candida albicans [9]) | MFC (Candida albicans [10]) | MIC (Aspergillus flavus [11]) | MFC (Aspergillus flavus [12]) | MIC (Aspergillus niger [13]) | MFC (Aspergillus niger [14]) | MIC (Cryptococcus neoformans [15]) | MFC (Cryptococcus neoformans [16]) | IC50 (HeLa) | IC50 (MCF7)
1 | O=C1CSC(c2cccs2)N1c1ccc(Cl)cc1O (stereo not given) | 35 µg/mL (≈ 112 µM) | 55 µg/mL (≈ 176 µM) | 60 µg/mL (≈ 192 µM) | 150 µg/mL (≈ 481 µM) | 85 µg/mL (≈ 273 µM) | 160 µg/mL (≈ 513 µM) | 70 µg/mL (≈ 224 µM) | 155 µg/mL (≈ 497 µM) | 100 µg/mL (≈ 321 µM) | 160 µg/mL (≈ 513 µM) | 25 µg/mL (≈ 80.2 µM) | 45 µg/mL (≈ 144 µM) | 70 µg/mL (≈ 224 µM) | 155 µg/mL (≈ 497 µM) | 95 µg/mL (≈ 305 µM) | 160 µg/mL (≈ 513 µM) | 66.6 µM | 64.9 µM
2 | O=C1CSC(c2ccccn2)N1c1ccc(Cl)cc1O (stereo not given) | 85 µg/mL (≈ 277 µM) | 165 µg/mL (≈ 538 µM) | 60 µg/mL (≈ 196 µM) | 155 µg/mL (≈ 505 µM) | 90 µg/mL (≈ 293 µM) | 165 µg/mL (≈ 538 µM) | 85 µg/mL (≈ 277 µM) | 150 µg/mL (≈ 489 µM) | 55 µg/mL (≈ 179 µM) | 155 µg/mL (≈ 505 µM) | 100 µg/mL (≈ 326 µM) | 165 µg/mL (≈ 538 µM) | 80 µg/mL (≈ 261 µM) | 155 µg/mL (≈ 505 µM) | 75 µg/mL (≈ 244 µM) | 150 µg/mL (≈ 489 µM) | 87.2 µM | 88.7 µM
3 | O=C1CSC(c2ccc(O)cc2)N1c1ccc(Cl)cc1O (stereo not given) | 15 µg/mL (≈ 46.6 µM) | 25 µg/mL (≈ 77.7 µM) | 6 µg/mL (≈ 18.6 µM) | 20 µg/mL (≈ 62.2 µM) | 20 µg/mL (≈ 62.2 µM) | 35 µg/mL (≈ 109 µM) | 25 µg/mL (≈ 77.7 µM) | 45 µg/mL (≈ 140 µM) | 25 µg/mL (≈ 77.7 µM) | 40 µg/mL (≈ 124 µM) | 20 µg/mL (≈ 62.2 µM) | 35 µg/mL (≈ 109 µM) | 55 µg/mL (≈ 171 µM) | 115 µg/mL (≈ 357 µM) | 60 µg/mL (≈ 186 µM) |  | 63.8 µM | 59.4 µM
4 | Cc1ncsc1C1SCC(=O)N1c1ccc(Cl)cc1O (stereo not given) | 30 µg/mL (≈ 91.8 µM) | 55 µg/mL (≈ 168 µM) | 15 µg/mL (≈ 45.9 µM) | 20 µg/mL (≈ 61.2 µM) | 15 µg/mL (≈ 45.9 µM) | 20 µg/mL (≈ 61.2 µM) | 20 µg/mL (≈ 61.2 µM) | 40 µg/mL (≈ 122 µM) | 30 µg/mL (≈ 91.8 µM) | 45 µg/mL (≈ 138 µM) | 3 µg/mL (≈ 9.18 µM) | 20 µg/mL (≈ 61.2 µM) | 80 µg/mL (≈ 245 µM) | 135 µg/mL (≈ 413 µM) | 55 µg/mL (≈ 168 µM) |  | 78.5 µM | 75.7 µM
5 | N#Cc1ccc(C2SCC(=O)N2c2ccc(Cl)cc2O)cc1 (stereo not given) | 100 µg/mL (≈ 302 µM) | 140 µg/mL (≈ 423 µM) | 35 µg/mL (≈ 106 µM) | 145 µg/mL (≈ 438 µM) | 90 µg/mL (≈ 272 µM) | 120 µg/mL (≈ 363 µM) | 55 µg/mL (≈ 166 µM) | 115 µg/mL (≈ 348 µM) | 90 µg/mL (≈ 272 µM) | 140 µg/mL (≈ 423 µM) | 60 µg/mL (≈ 181 µM) | 115 µg/mL (≈ 348 µM) | 100 µg/mL (≈ 302 µM) | 145 µg/mL (≈ 438 µM) | 85 µg/mL (≈ 257 µM) |  | 83.2 µM | 81.2 µM
6 | CC1(C)S[C@@H]2[C@H](NC(=O)[C@H](N)c3ccccc3)C(=O)N2[C@H]1C(=O)O [AMPICILLIN] | 12.5 µg/mL (≈ 35.8 µM) | 17.5 µg/mL (≈ 50.1 µM) | 12.5 µg/mL (≈ 35.8 µM) | 17.5 µg/mL (≈ 50.1 µM) | 12.5 µg/mL (≈ 35.8 µM) | 17.5 µg/mL (≈ 50.1 µM) | 12.5 µg/mL (≈ 35.8 µM) | 17.5 µg/mL (≈ 50.1 µM) |  |  |  |  |  |  |  |  |  | 
7 | O=C(O)c1cn(C2CC2)c2cc(N3CCNCC3)c(F)cc2c1=O [CIPROFLOXACIN] | 6.25 µg/mL (≈ 18.9 µM) | 13 µg/mL (≈ 39.2 µM) |  | 13 µg/mL (≈ 39.2 µM) | 7.5 µg/mL (≈ 22.6 µM) | 8 µg/mL (≈ 24.1 µM) | 7.5 µg/mL (≈ 22.6 µM) | 8 µg/mL (≈ 24.1 µM) |  |  |  |  |  |  |  |  |  | 
8 | COc1cccc2c1C(=O)c1c(O)c3c(c(O)c1C2=O)C[C@@](O)(C(=O)CO)C[C@@H]3O[C@H]1C[C@H](N)[C@H](O)[C@H](C)O1 [DOXORUBICIN HYDROCHLORIDE] |  |  |  |  |  |  |  |  |  |  |  |  |  |  |  |  | < 0.1 µM | < 0.1 µM
9 | OC(Cn1cncn1)(Cn1cncn1)c1ccc(F)cc1F [FLUCONAZOLE] |  |  |  |  |  |  |  |  | 10 µg/mL (≈ 32.7 µM) | 22.5 µg/mL (≈ 73.5 µM) | 6.25 µg/mL (≈ 20.4 µM) | 16.5 µg/mL (≈ 53.9 µM) | 6.25 µg/mL (≈ 20.4 µM) | 16.5 µg/mL (≈ 53.9 µM) | 6.25 µg/mL (≈ 20.4 µM) | 16.5 µg/mL (≈ 53.9 µM) |  | 
10 | Clc1ccc(COC(Cn2ccnc2)c2ccc(Cl)cc2Cl)c(Cl)c1 (stereo not given) [MICONAZOLE] |  |  |  |  |  |  |  |  | 3.25 µg/mL (≈ 7.81 µM) | 12.5 µg/mL (≈ 30 µM) | 3.25 µg/mL (≈ 7.81 µM) | 12.5 µg/mL (≈ 30 µM) | 3.25 µg/mL (≈ 7.81 µM) | 12.5 µg/mL (≈ 30 µM) | 3.25 µg/mL (≈ 7.81 µM) | 12.5 µg/mL (≈ 30 µM) |  | 

Reference: ChEMBL document CHEMBL3352499, “One pot three components microwave assisted and conventional synthesis of new 3-(4-chloro-2-hydroxyphenyl)-2-(substituted) thiazolidin-4-one as antimicrobial agents” (Bioorg Med Chem Lett, 2014)
